# KCNQ1 act: human KCNQ1 channel potentiation or activation; P51787; CHO-K1 KCNQ1, thallium flux FluxOR fluorescence; active compounds read high; B-score at 10 µM; 0.35% of 310,000 active;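 active = fluorescence ratio B-score, a plate-corrected score, at least three library SD, with initial intensity B-score within 5 SD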
#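 Test system: CHO-K1 cells stably expressing KCNQ1 / Medium: assay buffer / Also added: depolarizing K+/Tl+ stimulus, K2SO4 and Tl2SO4 each 12.5 mM in 5x stock / Incubation: 90 min dye loading and 20 min compound exposure, both at room temperature / Signal: thallium influx via FluxOR fluorescence, kinetic imaging / Evaluation: B score of baseline-normalized fluorescence ratio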
# hERG rescue: shields human hERG channel from block by proarrhythmic agents; CHO-hERG, FluxOR thallium flux, dofetilide IC70 present; activation (rescue from dofetilide block), less the hit threshold, % at 10 µM; 0.51% of 310,000 active; AID 1511;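 active = activation above the mean of controls blocked by dofetilide plus 5 SD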;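 also: thallium influx through hERG after potassium depolarization seen as dye fluorescence rise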
# KCNK3 block: human KCNK3 channel inhibition, primary screen; O14649; 0.84% of 340,000 active; B-score at 10 µM; AID 602410; CHO-KCNK3 thallium flux, FluxOR fluorescence; active compounds read low;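 active = B-score under library mean minus 4 SD, starting fluorescence ratio at most library mean plus 5 SD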;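 also: more negative B-score means stronger inhibition of thallium flux through KCNK3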
# KCNQ1 block: inhibitors of human KCNQ1 potassium channel; 1.3% of 310,000 active; P51787; B-score at 10 µM; CHO-K1 KCNQ1, FluxOR thallium flux fluorescence; active compounds read high;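 active = compounds whose thallium flux B-score, printed positive for inhibition, exceeds three library SD while starting fluorescence stays within three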;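 also: channel opened by potassium depolarization with thallium stimulus after 20 min compound exposure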
# KCNK9 inh: human KCNK9 channel inhibition | Q9NPC2 | HEK293 KCNK9, FluxOR thallium flux fluorescence; active compounds read low | B-score at 10 µM | 1.2% of 310,000 active | AID 488922;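 active = ratio B-score over 3 SD below the library mean, with starting fluorescence within 5 SD of its mean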;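 also: negative B-score means less thallium flux so channel inhibition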
# Target sequence (Q9NPC2 whole entry, looked up): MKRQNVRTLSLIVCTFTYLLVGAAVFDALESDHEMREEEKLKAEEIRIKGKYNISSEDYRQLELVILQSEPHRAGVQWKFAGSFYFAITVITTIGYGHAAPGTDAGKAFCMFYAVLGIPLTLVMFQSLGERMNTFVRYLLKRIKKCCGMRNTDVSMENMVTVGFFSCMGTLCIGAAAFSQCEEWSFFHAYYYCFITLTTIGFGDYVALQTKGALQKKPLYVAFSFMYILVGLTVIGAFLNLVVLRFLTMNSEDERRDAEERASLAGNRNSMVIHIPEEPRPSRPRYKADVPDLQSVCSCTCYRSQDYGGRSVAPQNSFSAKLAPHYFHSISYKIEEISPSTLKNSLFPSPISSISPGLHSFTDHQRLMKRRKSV
# * hit, by the source's call; i = inactive; / = not tested or not shown. Hits are enriched below; roughly 3.1% of the tested compounds scored in any of these assays.
SMILES,KCNQ1 act,hERG rescue,KCNK3 block,KCNQ1 block,KCNK9 inh
O=[N+]([O-])c1ccc(NNC(=S)Nc2ccc(F)cc2)cc1,i,-7,i,7*,i
O=[N+]([O-])c1cc(Cl)cc(/C=N/Nc2nc3ccccc3s2)c1O,i,-8,i,6*,i
O=C(NCc1ccccc1)C1=C[C@@H](c2ccccc2)C[C@@H](OCc2ccc(CO)cc2)O1,i,-15,i,i,i
CCOC(=O)C1CCCN(c2c(C(=O)c3ccccc3)cnc3ccc(OC)cc23)C1 (stereo unspecified),i,-20,i,6*,i
CSCc1c(C(=O)OCC(=O)c2ccc[nH]2)oc2ccccc12,/,/,i,/,/
CC(C)NC(=O)c1onc(CSc2ccc(Cl)cc2)c1C(=O)O,i,-7,i,i,i
CCN1CCN(Cc2ccc(NC(=O)c3ccc(C)c(NC(=O)C(=O)c4c[nH]c5ccccc45)c3)cc2C(F)(F)F)CC1,i,-40,i,12*,i
Cc1ccccc1CCN(C(=O)c1csnn1)C(C(=O)NC1CCCC1)c1ccncc1 (stereo unspecified),i,-9,i,i,i
O=C(NCCSc1ccccc1)c1ccc(Br)cc1,i,-5,i,i,i
CCC(C)Sc1ccc([C@@H]2[C@H]3C(=O)N(CC)C(=O)[C@H]3[C@]3(C(=O)OC)CCCN23)cc1OC (stereo partly specified),/,/,i,/,/
Cc1ccc(NC(=O)Cn2nc(C(=O)O)c3ccccc3c2=O)cc1S(=O)(=O)N1CCOCC1,/,/,i,/,/
CCCCn1nnc(NC(=O)c2ccc(-c3cccc([N+](=O)[O-])c3)o2)n1,i,22*,/,i,i
CCOC(=O)c1sc(NC(=O)Nc2ccccc2)cc1C,i,-18,i,6*,i
Cc1ccc(NC(=O)CN2C(=O)N/C(=C/c3cc(C)n(-c4ccc(C(=O)O)cc4)c3C)C2=O)cc1,/,/,i,/,/
O=C(NCc1ccccc1)c1sc(=S)n2c1[nH]c(=O)c1ccccc12,i,-16,i,7*,i
S=c1[nH]c2cc(Cl)ccc2s1,74*,55*,i,i,i
CC(C)(C)c1ccc(C(=O)CC(=O)c2cc(Cl)ccc2O)cc1,i,7.7*,i,i,i
CCOC(=O)c1ccc(N2C(=O)c3n[nH]c(C)c3C2c2ccc(O)cc2)cc1 (stereo unspecified),i,-6,i,i,-7.1*
CN(C(=O)c1cccc(NC(=O)Cc2ccc(NC(=O)C3CCN(C(=O)C4CCC4)CC3)cc2)c1)C1CCC1,/,/,i,/,/
Oc1c(Br)cc(Br)cc1C=Nc1ccc2c(c1)OCO2,14*,-4,i,i,i
CCOC(=O)CSc1nnc2n(C3CCCCC3)c(=O)c3c4c(sc3n12)CCCC4,i,-8,i,i,i
CCOc1ccccc1OCCN1CCCC1,i,-1,i,i,i
Cc1cccc(N/C(N)=N/c2nc(C)cc(=O)[nH]2)c1,i,5.7*,i,i,i
Cc1cnc(C(=O)N2CCCC(N3CCN(c4ccccc4C)CC3)C2)cn1 (stereo unspecified),i,-10,i,i,i
COc1ccccc1/C=N/NC(=O)c1ccccc1Cl,i,-8,i,i,i
SMILES,KCNQ1 act,hERG rescue,KCNK3 block,KCNQ1 block,KCNK9 inh
Cc1ccc(NC(=S)N=Nc2c(O)n(C)c3ccc(S(=O)(=O)N4CCOCC4)cc23)cc1C,i,-1,i,i,i
O=S(=O)(Nc1cccc(S(=O)(=O)N2CCCCCC2)c1)c1ccc(F)cc1F,/,/,i,/,/
COCc1cc(C)nc(SCc2ccc(F)cc2)c1C#N,i,-2,i,i,i
O=C(NN1C(=O)CSC1=S)C(=O)NN1C(=O)CSC1=S,i,5.2*,i,i,i
O=C1/C(=N\S(=O)(=O)c2cccs2)C([n+]2ccc(CCCc3ccccc3)cc2)=C([O-])c2ccccc21,i,-10,i,i,i
CC12CCC(=O)N1C(C(=O)Nc1cc(S(=O)(=O)N3CCCCCC3)ccc1OCC(F)(F)F)CS2 (stereo unspecified),i,-5,i,i,i
CCN1CCN(Cc2c(O)ccc3c2O/C(=C\C=C\c2ccccc2)C3=O)CC1,i,-22,i,6*,i
Cc1ccc(Cl)cc1N1CCN(Cc2nc3c(c(=O)[nH]c(=O)n3C)n2CCc2ccccc2)CC1,i,-9,i,i,i
Cc1ccc(NC(=S)NNC(=O)c2ccccc2O)c(C)c1,i,-8,i,10*,i
CCC1CN(C(=O)N2CCC(C(=O)Nc3ccccc3F)CC2)c2ccccc2O1 (stereo unspecified),i,-21,i,i,i
O=C1C=CC(=O)N1CCNc1ncc(C(F)(F)F)cc1Cl,18*,-20,i,i,i
NNC(=O)CNc1ccccc1Cl,i,5.6*,i,i,i
CCN(CC)C(=O)[C@H]1C[C@H](CC(=O)NCCC2=CCCCC2)C(=O)N2CCc3c([nH]c4ccc(Cl)cc34)[C@]12C,/,/,i,/,/
O=C(CSCSCC(=O)Nc1ccc2c(c1)OCO2)Nc1ccc2c(c1)OCO2,i,5.0*,i,i,i
CC(C)NC(=O)C(=O)NCCC1CCCCN1S(=O)(=O)c1cccs1 (stereo unspecified),i,-17,i,i,i
CC(=O)Nc1ccccc1NC(=O)C/C(C)=N/NC(=O)c1cccnc1,i,-7,i,i,i
NS(=O)(=O)c1ccc(NC(=S)NCc2cccs2)cc1,i,6.6*,i,i,i
O=C(Nc1nnc(-c2ccco2)o1)c1ccc2ccccc2c1,i,6.8*,i,i,i
Cc1ccccc1S(=O)(=O)NC(=NCc1ccc(F)cc1)c1ccccc1,/,/,-9.3*,/,/
Clc1cnc(N/N=C/c2cccs2)c(Cl)c1,i,-13,i,6*,i
Cc1cc(C)cc(C(=O)Nc2ccc(NC(=O)Cc3ccccc3)cc2)c1,i,6.2*,i,i,i
CC(=O)Nc1ccc2nc(-c3cccn3C)[nH]c2c1,i,-4,i,i,i
CN(c1ccc(C(=O)NCCSCc2ccc(Cl)cc2)cc1)S(=O)(=O)c1ccccc1,i,-5,i,6*,i
Cc1nn(Cc2ccc([N+](=O)[O-])cc2)c(=O)n1-c1cccc(Cl)c1,i,-22,i,i,i
CCOCCCNC(=O)C(c1ccc(Cl)cc1)N1CCC2(CC1)OCCO2 (stereo unspecified),i,8.6*,i,i,i
CCC(C)Sc1cc(-c2nc3ccccn3c2NC2CCCCC2)ccc1OC (stereo unspecified),i,-12,i,8*,i
NC(=O)CSc1nnc(-c2cccs2)n1Cc1ccco1,i,-9,i,i,i
O=C(NCCC(=O)N(CCc1ccccc1)Cc1ccccc1)c1ccc([N+](=O)[O-])cc1,i,-18,i,i,i
